Assay results from ChEMBL document CHEMBL4190402, “Development of a Novel Human Parathyroid Hormone Receptor 1 (hPTHR1) Agonist (CH5447240), a Potent and Orally Available Small Molecule for Treatment of Hypoparathyroidism” (J Med Chem, 2018).
In brackets after ≈: the same amount, converted by molar mass. Activity calls are given as the source filed them. The calls are words filed in the database; no cut-off is given here.

Assays:
[1] = biological target: T1, Parathyroid hormone/parathyroid hormone-related peptide receptor (Homo sapiens) (UniProt Q03431); assay: (§1) Agonist activity at human PTHR1 expressed in HKRKB7 cells assessed as accumulation of intracellular cAMP after 20 mins by enzyme immunoassay; format: functional, cell-based
T1 sequence (whole entry): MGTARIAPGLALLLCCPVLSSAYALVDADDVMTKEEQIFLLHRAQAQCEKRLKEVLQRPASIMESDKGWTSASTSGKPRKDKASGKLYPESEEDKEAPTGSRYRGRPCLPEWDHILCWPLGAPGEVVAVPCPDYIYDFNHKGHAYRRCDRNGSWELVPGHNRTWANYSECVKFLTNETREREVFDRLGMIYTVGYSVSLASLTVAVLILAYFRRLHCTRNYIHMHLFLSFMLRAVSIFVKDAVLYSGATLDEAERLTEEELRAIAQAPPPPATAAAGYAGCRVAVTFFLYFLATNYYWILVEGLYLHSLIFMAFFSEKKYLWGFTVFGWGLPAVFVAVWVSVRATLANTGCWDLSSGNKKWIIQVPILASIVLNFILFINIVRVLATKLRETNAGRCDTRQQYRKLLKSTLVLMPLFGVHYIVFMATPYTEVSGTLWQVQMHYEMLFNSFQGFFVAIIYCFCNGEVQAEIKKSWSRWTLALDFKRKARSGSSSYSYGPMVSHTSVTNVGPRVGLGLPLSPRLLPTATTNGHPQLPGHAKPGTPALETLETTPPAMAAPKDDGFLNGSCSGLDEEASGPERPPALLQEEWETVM
Outline: (§2)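 HKRK-B7 cells (LLC-PK1 stably expressing hPTHR1), 1.0 x 10^3 per well, seeded overnight, then exposed to serially diluted compound in McCoy's 5A with 2 mg/ml BSA, 1 mmol/l IBMX and 2 mmol/l HEPES for 20 min at 37°C. Cells washed, frozen, lysed in 50 mmol/l HCl, cAMP read by EIA.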

LLC-PK1 = assay: Induction of cAMP production in porcine LLC-PK1 cells after 20 mins by enzyme immunoassay; format: functional, cell-based; settings: Sus scrofa
Outline: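 Counter-screen on parent LLC-PK1 cells lacking hPTHR1. Conditions match the HKRK-B7 assay: 20 min at 37°C in IBMX-containing assay medium, then cAMP read by EIA.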

[2] = Solubility of the compound in FaSSIF at 1 mM by HPLC-UV analysis; format: physicochemical; settings: for solubility at 1000 µM: FaSSIF
Outline: (§3)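 A 1 mM DMSO stock (50 µL) was freeze-dried, then the residue taken up in 50 mM PBS pH 6.5 or FaSSIF pH 6.5. Sonicated 10 min, shaken 2 h, centrifuged, filtered. Filtrate concentration determined by HPLC-UV against each compound's calibration curve.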

[3] = Solubility of the compound in PBS at pH 6.5 at 1 mM by HPLC-UV analysis; format: physicochemical; settings: for solubility: buffer, pH 6.5, 1000 µM, BLD = below limit of detection; for solubility at 1000 µM: PBS, pH 6.5; outline: as §3
[4] = Intrinsic clearance in human liver microsomes assessed per mg protein at 1 uM after 30 mins in presence of NADPH by LC-MS/MS analysis; format: ADME, microsome; settings: read-out: CLH
[5] = biological target: T2, Parathyroid hormone/parathyroid hormone-related peptide receptor (Homo sapiens, UniProt Q03431); assay: as §1; format: functional, cell-based; outline: as §2
T2 sequence (Q03431 whole entry): T1 sequence (whole entry)

[6] = Intrinsic clearance in human liver microsomes assessed per mg protein at 1 uM after 30 mins in absence of NADPH by LC-MS/MS analysis; format: ADME, microsome; settings: liver microsomes, read-out: CLH
[7] = biological target: T1, Parathyroid hormone/parathyroid hormone-related peptide receptor (Homo sapiens); assay: Agonist activity at human PTHR1 expressed in HKRKB7 cells assessed as accumulation of intracellular cAMP at 1 mM after 20 mins by enzyme immunoassay relative to human PTH (1 to 34 residues); format: functional, cell-based; outline: as §2
Rattus norvegicus [8] = assay: In vivo agonist activity at PTHR1 in Crl:CD(SD) rat TPTX model assessed as increase in serum calcium levels at 9 nmol/kg, sc administered as single dose measured after 24 hrs by o-cresolphthalein complexone method; format: functional, organism-based
Outline: (§4)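 Female 6-week-old Crl:CD(SD) rats after surgical TPTX; those with serum Ca <8.0 mg/dl at day 5 were used, and treatment began day 6. Single sc dose of hPTH(1-34) at 9 nmol/kg, or phosphate-citrate buffer pH 6.0 vehicle, n=5 per group. Jugular blood taken under isoflurane before dosing and at 0.5–24 h. Serum Ca measured by o-CPC, Pi by xanthine oxidase. Mean ± SEM.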

Rattus norvegicus [9] = assay: In vivo agonist activity at PTHR1 in Crl:CD(SD) rat TPTX model assessed as decrease in serum phosphorus levels 9 nmol/kg, sc administered as single dose measured after 24 hrs by xanthine oxidase method; format: functional, organism-based; outline: as §4

SMILES | EC20 [1] | Activity (LLC-PK1) | microsomal CLint at 1 µM [4] | EC50 [5] | Activity [7] | further results
O=C1NC(c2ccc(Cl)cc2Cl)=NC12CCN(S(=O)(=O)CCc1cccc3ccccc13)CC2 | 150 µM | inactive |  |  |  | 
O=C1NC(C2CCCCC2)=NC12CCN(S(=O)(=O)CCc1cccc3ccccc13)CC2 | 15 µM | inactive | 300 µL/min/mg |  |  | solubility at 1000 µM [2]: 3.1 µg/mL (≈ 6.83 µM); solubility [3]: Bld
CC(=O)Nc1ccc(CCS(=O)(=O)N2CCC3(CC2)N=C(C2CCCCC2)NC3=O)c(C)c1 | 11 µM | inactive | 46 µL/min/mg | 50 µM |  | solubility at 1000 µM [2]: 400 µg/mL (≈ 843 µM); solubility at 1000 µM [3]: 280 µg/mL (≈ 590 µM); microsomal CLint at 1 µM [6]: 33 µL/min/mg
O=C1NC(C2CCCCC2)=NC12CCN(S(=O)(=O)CCc1ccncc1)CC2 | > 1000 µM | inactive |  |  |  | 
O=C1NC(C2CCCCC2)=NC12CCN(S(=O)(=O)c1cccc3ccccc13)CC2 | 220 µM | inactive |  |  |  | 
O=C1NC(C2CCCCC2)=NC12CCN(S(=O)(=O)c1cccc(Cl)c1)CC2 | 140 µM | inactive |  |  | 45% | 
O=C(O)c1ccc(C2=NC3(CCN(S(=O)(=O)c4cccc(Cl)c4)CC3)C(=O)N2)cc1 |  | inactive |  |  | 1.3% | 
C[C@H]1CC[C@H](C2=NC3(CCN(S(=O)(=O)c4cccc(Cl)c4)CC3)C(=O)N2)CC1 |  | inactive |  |  | 35% | 
CC(=O)Nc1cc(C)c(CCS(=O)(=O)N2CCC3(CC2)N=C(C2CCCCC2)NC3=O)c(C)c1 | 6.4 µM | inactive | 39 µL/min/mg | 26 µM |  | solubility at 1000 µM [2]: 38 µg/mL (≈ 77.8 µM); solubility at 1000 µM [3]: 8 µg/mL (≈ 16.4 µM); microsomal CLint at 1 µM [6]: 18 µL/min/mg
Cc1ccccc1CCS(=O)(=O)N1CCC2(CC1)N=C(C1CCCCC1)NC2=O | 30 µM | inactive | 100 µL/min/mg | > 1000 µM |  | solubility at 1000 µM [2]: 15 µg/mL (≈ 35.9 µM); solubility at 1000 µM [3]: 11 µg/mL (≈ 26.3 µM)
Cc1cc(N2CCNC2=O)cc(C)c1CCS(=O)(=O)N1CCC2(CC1)N=C(C1CCCCC1)NC2=O | 240 µM | inactive | 62 µL/min/mg | > 1000 µM |  | solubility ([2]; simulated gi fluid, 1000 µM, BLD = below limit of detection): Bld; solubility [3]: Bld; microsomal CLint at 1 µM [6]: 3.4 µL/min/mg
Cc1cc(N(C)C(N)=O)cc(C)c1CCS(=O)(=O)N1CCC2(CC1)N=C(C1CCCCC1)NC2=O | 8.1 µM | inactive | 23 µL/min/mg | 67 µM |  | solubility at 1000 µM [2]: 450 µg/mL (≈ 893 µM); solubility at 1000 µM [3]: 290 µg/mL (≈ 576 µM)
O=C1NC(c2ccccc2Cl)=NC12CCN(S(=O)(=O)c1cccc(Cl)c1)CC2 |  | inactive |  |  | 18% | 
O=C1NC(c2ccccc2)=NC12CCN(S(=O)(=O)c1cccc(Cl)c1)CC2 |  | inactive |  |  | 1.9% | 
O=C1NC(c2ccc(Cl)cc2Cl)=NC12CCN(S(=O)(=O)c1cccc(Cl)c1)CC2 | 530 µM | inactive |  | > 1000 µM | 23% | 
CC[C@H](C)[C@H](NC(=O)[C@H](CCC(=O)O)NC(=O)[C@H](CO)NC(=O)[C@@H](NC(=O)[C@@H](N)CO)C(C)C)C(=O)N[C@@H](CCC(N)=O)C(=O)N[C@@H](CC(C)C)C(=O)N[C@@H](CCSC)C(=O)N[C@@H](Cc1cnc[nH]1)C(=O)N[C@@H](CC(N)=O)C(=O)N[C@@H](CC(C)C)C(=O)NCC(=O)N[C@@H](CCCCN)C(=O)N[C@@H](Cc1cnc[nH]1)C(=O)N[C@@H](CC(C)C)C(=O)N[C@@H](CC(N)=O)C(=O)N[C@@H](CO)C(=O)N[C@@H](CCSC)C(=O)N[C@@H](CCC(=O)O)C(=O)N[C@@H](CCCNC(=N)N)C(=O)N[C@H](C(=O)N[C@@H](CCC(=O)O)C(=O)N[C@@H](Cc1c[nH]c2ccccc12)C(=O)N[C@@H](CC(C)C)C(=O)N[C@@H](CCCNC(=N)N)C(=O)N[C@@H](CCCCN)C(=O)N[C@@H](CCCCN)C(=O)N[C@@H](CC(C)C)C(=O)N[C@@H](CCC(N)=O)C(=O)N[C@@H](CC(=O)O)C(=O)N[C@H](C(=O)N[C@@H](Cc1cnc[nH]1)C(=O)N[C@@H](CC(N)=O)C(=O)N[C@@H](Cc1ccccc1)C(=O)O)C(C)C)C(C)C |  |  |  |  |  | Activity (Rattus norvegicus [8]): Active; Activity (Rattus norvegicus [9]): Active
O=C1NC(c2ccncc2)=NC12CCN(S(=O)(=O)c1cccc(Cl)c1)CC2 |  | inactive |  |  | 1% | 
O=C1NC(C2CCCCC2)=NC12CCN(S(=O)(=O)CCc1ccccc1)CC2 | 240 µM | inactive |  |  |  | 
O=C1NC(C2CCCCC2)=NC12CCN(S(=O)(=O)Cc1ccccc1)CC2 | > 1000 µM | inactive |  |  |  | 
O=C1NC(c2ccc(Cl)cc2)=NC12CCN(S(=O)(=O)c1cccc(Cl)c1)CC2 |  | inactive |  |  | 22% | 
